This note sets out measurements from ChEMBL document CHEMBL2440111, “Overcoming doxorubicin-resistance in the NCI/ADR-RES model cancer cell line by novel anthracene-9,10-dione derivatives” (Bioorg Med Chem Lett, 2013).

Calls of active or inactive are those of the source. The rule behind the calls is not given here.

By inhibition is commonly meant how much of the control response was suppressed. The term IC50 denotes the point on the concentration scale where inhibition reaches its midpoint. Read a high IC50 as a need for much substance.

The test system of assay [1] is OVCAR-8. Put plainly: Antiproliferative activity against human OVCAR8 cells at 20 uM after 72 hrs by MTT assay. Conditions: OVCAR-8, 72 h. The class given is functional. A digest of the protocol:
(§1)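 Each cell line in the panel was treated with 20 µM compound, with doxorubicin as reference. Exponentially growing cells were grown at 37 °C in 5% CO2. MTT read-out served as a surrogate of viable cell number, expressed as % inhibition versus an untreated control. Values are mean ± SD of three independent experiments.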
For orientation: Formazan colour is commonly taken as a measure of viable cells.

The test system of assay [2] is NCI/ADR-RES. Put plainly: Antiproliferative activity against human NCI/ADR-RES cells at 20 uM after 72 hrs by MTT assay. The class given is functional. The essentials:
as §1

Assay [3] concerns BXPC-3. The experiment in a line: Antiproliferative activity against human BxPC3 cells at 20 uM after 72 hrs by MTT assay. The class given is functional. Conditions: BXPC-3, 72 h. A digest of the protocol:
as §1

Assay [4] relates to OVCAR-8. Put plainly: Antiproliferative activity against human OVCAR8 cells at 20 uM after 72 hrs by MTT assay in presence of glutathione. The format is functional, cell-based.
The test system of assay [5] is U2OS. The experiment in a line: Antiproliferative activity against human U2OS cells at 20 uM after 72 hrs by MTT assay. The class given is functional. A digest of the protocol:
as §1

Assay [6] can be described thus: Antiproliferative activity against human Caov3 cells at 20 uM after 72 hrs by MTT assay. The class given is functional. The following applies: Caov-3, 72 h. The essentials:
as §1

A short description of assay [7]: Antiproliferative activity against human […] cells at 20 uM after 72 hrs by MTT assay. The format is functional. A digest of the protocol: as §1
Assay [8] concerns PC-3. The experiment in a line: Antiproliferative activity against human PC3 cells at 20 uM after 72 hrs by MTT assay. The class given is functional. Conditions: PC-3, 72 h. The essentials:
as §1

Assay [9] has as its system MIA PaCa-2. Put plainly: Antiproliferative activity against human MIAPaCa2 cells at 20 uM after 72 hrs by MTT assay. The class given is functional. The following applies: MIA PaCa-2, 72 h. The essentials:
as §1

The test system of assay [10] is OVCAR-8. The experiment in a line: Antiproliferative activity against human OVCAR8 cells at 20 uM after 72 hrs by MTT assay in presence of N-acetylcysteine. The format is functional, cell-based.
In assay [11] the test system is LNCaP. The experiment in a line: Antiproliferative activity against human LNCAP cells at 20 uM after 72 hrs by MTT assay. The format is functional. A digest of the protocol:
as §1

Assay [12] has as its system DU-145. The experiment in a line: Antiproliferative activity against human DU145 cells at 20 uM after 72 hrs by MTT assay. The class given is functional. The following applies: DU-145, 72 h. A digest of the protocol:
as §1

Assay [13] concerns NCI/ADR-RES. Put plainly: Antiproliferative activity against human NCI/ADR-RES cells at 20 uM after 72 hrs by MTT assay in presence of glutathione. The class given is functional. The essentials: (§2)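 NCI/ADR-RES cells were pretreated for 2 h with 5 mM N-acetylcysteine or glutathione. Compound at 20 µM was then added for 72 h, with doxorubicin as positive control. Percent inhibition was measured by MTT.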

In assay [14] the test system is PC-3. The experiment in a line: Antiproliferative activity against human PC3 cells after 72 hrs by MTT assay. Conditions: PC-3, 72 h. The format is functional, cell-based. The essentials: (§3)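 Cells kept in exponential growth at 37 °C in humidified 5% CO2 with 2 mM L-glutamine, mycoplasma-checked. Compounds were applied over a dose range and viability was read by MTT relative to an untreated control. IC50 is the concentration giving a 50% decrease in viability. Values are mean ± SD of three independent experiments.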

Assay [15] deals with NCI/ADR-RES. Put plainly: Antiproliferative activity against human NCI/ADR-RES cells at 20 uM after 72 hrs by MTT assay in presence of N-acetylcysteine. The format is functional. The essentials:
as §2

Assay [16] relates to BXPC-3. The experiment in a line: Antiproliferative activity against human BxPC3 cells after 72 hrs by MTT assay. The format is functional, cell-based. The following applies: BXPC-3, 72 h. The essentials:
as §3

The test system of assay [17] is NCI/ADR-RES. Put plainly: Inhibition of colony formation in human NCI/ADR-RES cells after 24 hrs. The class given is functional, cell-based. The essentials:
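NCI/ADR-RES cells were seeded at 100 cells/well and left to attach overnight. Serial compound dilutions were applied for 24 h, then washed out. Colonies grew in drug-free medium for 8-10 days and were fixed with 1% glutaraldehyde and stained with 2% crystal violet, 30 min each. Colonies were imaged and counted versus untreated control; values are means of ≥3 independent experiments.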

Assay [18] relates to OVCAR-8. Put plainly: Antiproliferative activity against human OVCAR8 cells after 72 hrs by MTT assay. Conditions: OVCAR-8, 72 h. The format is functional, cell-based. A digest of the protocol: as §3
Assay [19] can be described thus: Antiproliferative activity against human Caov3 cells after 72 hrs by MTT assay. The class given is functional, cell-based. Conditions: Caov-3, 72 h. A digest of the protocol:
as §3

Assay [20] deals with MIA PaCa-2. Put plainly: Antiproliferative activity against human MIAPaCa2 cells after 72 hrs by MTT assay. The class given is functional, cell-based. The following applies: MIA PaCa-2, 72 h. A digest of the protocol:
as §3

Assay [21] in a line: Antiproliferative activity against human […] cells after 72 hrs by MTT assay. The format is functional, cell-based. A digest of the protocol: as §3
For assay [22], the system named is U2OS. The experiment in a line: Antiproliferative activity against human U2OS cells after 72 hrs by MTT assay. The format is functional, cell-based. The essentials:
as §3

Assay [23] has as its system NCI/ADR-RES. Put plainly: Antiproliferative activity against human NCI/ADR-RES cells after 72 hrs by MTT assay. The format is functional, cell-based. The essentials: as §3
Assay [24] concerns LNCaP. The experiment in a line: Antiproliferative activity against human LNCAP cells after 72 hrs by MTT assay. The format is functional, cell-based. The essentials:
as §3

For assay [25], the system named is DU-145. The experiment in a line: Antiproliferative activity against human DU145 cells after 72 hrs by MTT assay. The class given is functional, cell-based. The following applies: DU-145, 72 h. A digest of the protocol: as §3
In assay [26] the test system is LNCaP. The experiment in a line: Increase of cleaved caspase-9 level in human LNCAP cells at 3 uM after 24 hrs by Western blot analysis. The class given is functional, cell-based. A digest of the protocol:
(§4)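 LNCaP cells were treated for 24 h, then lysed. Equal protein was run on 12% SDS-PAGE and blotted to PVDF. Membranes were blocked 1 h in 5% skim milk/TBS-0.1% Tween and probed overnight at 4 °C with anti-p53 or anti-caspase-9. A secondary antibody and ECL detection followed, with GAPDH as loading control.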
(A western blot detects proteins with antibodies after separation by electrophoresis.)

In assay [27] the test system is LNCaP. The experiment in a line: Up-regulation of p53 expression in human LNCAP cells at 3 uM after 24 hrs by Western blot analysis. The format is functional, cell-based. The essentials: as §4

Regarding `Cc1ccc(S(=O)(=O)Oc2ccc(OCCOCCO)c3c2C(=O)c2ccccc2C3=O)cc1`, the inhibition at 20 µM in assay [1] worked out at 8.5%; in [2], 15.3%; in assay [3] it was 14.5%; in assay [5] it was 43%; in [6], 42.7%; in assay [7], 31.4%. The inhibition at 20 µM in [8] was determined as 9.9%; in [9], 35.9%; in assay [11] it was 26.7%; in assay [12] it was 9%. For the same compound, the inhibition entry in assay [4] and in assay [10] was “Active” throughout.

As for `Cc1ccc(S(=O)(=O)Oc2ccc(OCCOCCOCCOCCO)c3c2C(=O)c2ccccc2C3=O)cc1`, the inhibition at 20 µM in assay [1] turned out to be 5.5%; in [2], 1.7%; in assay [3] it was 11.8%; in [5], 41.9%; in assay [6], 48.2%; in [7], 47.8%. In addition, the inhibition at 20 µM in assay [8] was 23.7%; in assay [9], 29.5%; in [11], 40.3%; in [12] it was 21.6%.

For the compound `Cc1ccc(S(=O)(=O)Oc2ccc(NCc3ccc(Cl)cc3)c3c2C(=O)c2ccccc2C3=O)cc1`, the inhibition at 20 µM in assay [1] is 64.4%; in assay [13], over 60%; in assay [2], 80.4%; in [3], 85.2%; in [15], over 60%; in assay [5], 66.1%. Also, the inhibition at 20 µM in [6] is 84.6%; in [7], 63.5%; in [8], 81.2%; in assay [9] it was 80.6%; in [11] it was 79.9%; in [12], 69.1%. In addition, the IC50 was over 20000 nM in [14]; 2400 nM in assay [16]; 4400 nM in [18]; 2500 nM in assay [19]; 4500 nM in assay [20]; 4000 nM in assay [21]. The IC50 in [22] amounted to 4800 nM; in [23] it was 2200 nM; in assay [24], 2400 nM; in assay [25] it was 6500 nM. Moreover, in [17], the inhibition result is “Dose-dependent effect”. Also, the inhibition result in [4] and in assay [10] was “Active” each time.

Take `O=C1c2ccccc2C(=O)c2c(OCCOCCO)ccc(OCCOCCO)c21`: the inhibition at 20 µM in assay [1] worked out at 3.4%; in assay [2] it was 46.4%; in assay [3], 23.1%; in assay [5], 32.4%; in assay [6], 7.3%; in [7], 44.3%. Further, the inhibition at 20 µM in assay [8] amounted to 10.6%; in assay [9] it was 31.1%; in [11], 46.9%; in assay [12], 10%.

`COc1ccc(CNc2ccc(OS(=O)(=O)c3ccc(C)cc3)c3c2C(=O)c2ccccc2C3=O)cc1`: the inhibition at 20 µM was 58.2% in assay [1]; over 60% in assay [13]; 77.8% in [2]; 91.5% in assay [3]; over 60% in assay [15]; 59.8% in assay [5]. Besides, the inhibition at 20 µM in [6] was determined as 83.1%; in [7], 53.3%; in [8] it was 46.2%; in assay [9], 81.4%; in [11] it was 78.7%; in assay [12], 62.2%. For the same compound, the IC50 in assay [14] is 8000 nM; in [16], 600 nM; in [18] it was 8000 nM; in [19], 1800 nM; in assay [20], 1900 nM; in assay [21], over 20000 nM. Further, the 50% inhibitory concentration (IC50) in [22] amounted to 4500 nM; in assay [23], 1200 nM; in [24], 900 nM; in [25], 2200 nM. In assay [17], the inhibition entry was “Dose-dependent effect”. The inhibition entry in [4] and in assay [10] was “Active” throughout.

Regarding `COc1cccc2c1C(=O)c1c(O)c3c(c(O)c1C2=O)C[C@@](O)(C(=O)CO)C[C@@H]3O[C@H]1C[C@H](N)[C@H](O)[C@H](C)O1` [DOXORUBICIN], the inhibition at 20 µM in assay [1] turned out to be 86%; in [13] it was 21%; in assay [2], 41%; in assay [3], 96.2%; in assay [15], 13%; in assay [5] it was 90%. For the same compound, the inhibition at 20 µM in [6] came to 92.6%; in [7] it was 83.5%; in assay [8], 6.9%; in [9], 88.1%; in assay [11] it was 85.8%; in assay [12], 80.6%. Besides, the IC50 in assay [14] is 1000 nM; in [16] it was 400 nM; in assay [18] it was 600 nM; in [19], under 100 nM; in [20], under 100 nM; in [21] it was 1500 nM. Further, the IC50 in assay [22] was 300 nM; in [23], over 20000 nM; in [24] it was 200 nM; in assay [25] it was 200 nM. In addition, the outcome in assay [26] and in assay [27] was Active. Also, the inhibition result in assay [4] and in assay [10] was “Active” each time.

Consider `Cc1ccc(S(=O)(=O)Oc2ccc(OCCOCCOCCO)c3c2C(=O)c2ccccc2C3=O)cc1`, for which the inhibition at 20 µM in assay [1] came to 13.1%; in [2] it was 20.4%; in assay [3], 15.3%; in assay [5], 44.2%; in assay [6], 47.3%; in assay [7] it was 46.9%. For the same compound, the inhibition at 20 µM is 16.6% in assay [8], 53.4% in assay [9], 24.5% in [11] and 16.8% in assay [12]. In addition, in assay [10], the inhibition entry was “Active”.

For the compound `O=C1c2ccccc2C(=O)c2c(OCCOCCOCCO)ccc(OCCOCCOCCO)c21`, the inhibition at 20 µM in [1] was 37.4%; in assay [2] it was 41.5%; in assay [3], 17.5%; in assay [5], 11.1%; in assay [6], 16.3%; in assay [7] it was 6.4%. Further, the inhibition at 20 µM in assay [8] was found to be 16.4%; in assay [9], 36.1%; in assay [11], 38.2%; in assay [12] it was 17.7%.
